Consider four molecules from ChEMBL document CHEMBL1144733, “Design and synthesis of nitrate esters of aromatic heterocyclic compounds as pharmacological preconditioning agents” (2008).

Molecules are shown by their SMILES. Calls of active or inactive are those of the source. The rule behind the calls is not given here.

For assay [1], the system named is Oryctolagus cuniculus. The assay is described as follows: Increase in circulating cGMP level in New Zealand white rabbit at 1.3 mg/kg, iv after 20 mins of ischemia by enzyme immunoassay relative to control. Format: functional, organism-based. Also noted: dose 1.3 mg/kg. A digest of the protocol:
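Plasma from rabbits dosed 1.3 mg/kg iv (40 and 1 min pre-ischemia) drawn at 20 min of sustained ischemia. cGMP by competitive enzyme immunoassay: alkaline phosphatase-cGMP conjugate plus polyclonal antibody, 2 h at 25 C shaking, p-nitrophenyl phosphate 1 h, read 450 nm corrected at 550 nm; concentration from standard curve.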

For assay [2], the system named is Oryctolagus cuniculus. The assay is described as follows: Decrease in MDA level in New Zealand white rabbit at 1.3 mg/kg, iv after 20 mins of reperfusion relative to control. Format: functional, organism-based. Also noted: dose 1.3 mg/kg. A digest of the protocol: (§1)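 Rabbit plasma sampled at baseline, 20 min ischemia, and 1 and 20 min reperfusion after 1.3 mg/kg iv (two boluses). MDA by N-methyl-2-phenyl-indole colorimetric kit: 0.2 ml plasma plus reagent and HCl, 45 C for 60 min, centrifuged, A586; MDA standard curve (2-20 lmol/ml); triplicate; mean ± SEM.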

Assay [3] has as its system Oryctolagus cuniculus. The assay is described as follows: Increase in MDA level in New Zealand white rabbit at 1.3 mg/kg, iv after 20 mins of ischemia relative to control. Also noted: dose 1.3 mg/kg. It is filed as functional, organism-based. In short, it runs like this:
as §1

In assay [4] the test system is Oryctolagus cuniculus. The assay is described as follows: Cardioprotective effect in New Zealand white rabbit assessed as reduction of infract size at 1.3 mg/kg, iv administered before 30 mins of ischemia and 3 hrs of reperfusion relative to control. It is filed as functional. Also noted: scale not given: the % may be the effect or the level left. A digest of the protocol: (§2)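 Anesthetized (pentobarbital 30 mg/kg iv), ventilated male rabbits; regional myocardial ischemia 30 min, reperfusion 3 h. Total 1.3 mg/kg split into two iv boluses in 0.2 ml DMSO + 0.8 ml saline, 40 min and 1 min before ischemia; controls got vehicle. Microspheres delineated risk zone; 3 mm slices stained with 1% TTC, 20 min, 37 C; infarct/risk volume ratio (%). n = 5-10 per group.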

The subject of assay [5] is Oryctolagus cuniculus. The assay is described as follows: Cardioprotective effect in New Zealand white rabbit assessed as reduction of infract size at 1.3 mg/kg, iv administered before 30 mins of ischemia and 3 hrs of reperfusion in presence of mitoKATP blocker 5-hydroxydecanoic acid relative to control. It is filed as functional. Details: scale not given: the % may be the effect or the level left. A digest of the protocol:
as §2

In assay [6] the test system is Oryctolagus cuniculus. The assay is described as follows: Cardioprotective effect in New Zealand white rabbit assessed as reduction of infract size at 1.3 mg/kg, iv administered before 30 of mins ischemia and 3 hrs of reperfusion in presence of adenosine receptor blocker 8-(p-sulfonyl) theophylline relative to control. It is filed as functional. Also noted: scale not given: the % may be the effect or the level left. In short, it runs like this: as §2

Turning to `O=C(NCCO[N+](=O)[O-])c1ccc2ccccc2n1`, the outcome in the assay on Oryctolagus cuniculus [1], in the assay with Oryctolagus cuniculus [2] and in the assay on Oryctolagus cuniculus [3] was Active. Further, the Activity in the assay with Oryctolagus cuniculus [4] was 22.4%.
Consider `O=[N+]([O-])OCCCCCCCCCCCn1cnc2c(N3CCCCC3)ncnc21`, for which the outcome in the assay with Oryctolagus cuniculus [1] and in the assay on Oryctolagus cuniculus [2] was Active.
For the molecule `O=C(NCCO[N+](=O)[O-])c1cc2ccccc2[nH]1`, the result in the assay with Oryctolagus cuniculus [1], in the assay on Oryctolagus cuniculus [2] and in the assay on Oryctolagus cuniculus [3] was Active. The Activity came out at 40.12% in the assay with Oryctolagus cuniculus [5] and 20.5% in the assay on Oryctolagus cuniculus [4].
Regarding `O=[N+]([O-])OCCCCCCn1cnc2c(N3CCCCC3)ncnc21`, the result with Oryctolagus cuniculus [2] was Active. Besides, the results for the Activity in the assay with Oryctolagus cuniculus [5], in the assay with Oryctolagus cuniculus [6] and in the assay with Oryctolagus cuniculus [4] were 21.9%, 28.03% and 19.8%, respectively.
